Data from ChEMBL document CHEMBL3865817, “Synthesis and biological evaluation of C(5)-substituted derivatives of leukotriene biosynthesis inhibitor BRP-7” (Eur J Med Chem, 2016).
Activity calls are given as the source filed them. The calls are words filed in the database; no cut-off is given here.

Key:
[1] = biological target: T1, Arachidonate 5-lipoxygenase-activating protein (Homo sapiens) (UniProt P20292); test: (§1) Inhibition of FLAP in human neutrophils assessed as suppression of A23187-stimulated 5-LO product formation using arachidonic acid as substrate measured as residual activity at 1 uM preincubated for 15 mins followed by A23187/arachidonic acid addition after 10 mins RP-HPLC/UV analysis relative to control
T1 sequence (whole entry): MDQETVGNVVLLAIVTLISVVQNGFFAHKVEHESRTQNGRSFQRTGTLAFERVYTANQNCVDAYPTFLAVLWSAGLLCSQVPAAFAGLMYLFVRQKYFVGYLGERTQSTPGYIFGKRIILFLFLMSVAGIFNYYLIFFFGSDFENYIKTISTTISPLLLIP
How it was run: (§2)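 Neutrophils were isolated from human blood by dextran sedimentation, Nycoprep centrifugation and hypotonic lysis of erythrocytes, then resuspended in PGC buffer (PBS pH 7.4, 1 mg/ml glucose, 1 mM CaCl2). Cells were pre-incubated with compound or vehicle (0.1% DMSO) for 15 min at 37 °C, stimulated with 2.5 µM A23187 for 10 min, and stopped with methanol. Internal standard PGB1. 5-LO products (LTB4, its trans isomers, 5-H(P)ETE) were measured by HPLC.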

[2] = biological target: T1, Arachidonate 5-lipoxygenase-activating protein (Homo sapiens); test: as §1, with “at 10” for “at 1”; how it was run: as §2
[3] = biological target: T1, Arachidonate 5-lipoxygenase-activating protein (Homo sapiens); test: Inhibition of FLAP (unknown origin) expressed in HEK293 cells co-expressing 5-LO assessed as suppression of A23187-stimulated 5-LO product formation at 0.3 uM using arachidonic acid as substrate preincubated for 15 mins followed by A23187/substrate addition by RP-HPLC analysis; format: cell-based
[4] = biological target: T1, Arachidonate 5-lipoxygenase-activating protein (Homo sapiens); test: (§3) Inhibition of FLAP in human neutrophils assessed as suppression of A23187-stimulated 5-LO product formation using arachidonic acid as substrate preincubated for 15 mins followed by A23187/arachidonic acid addition after 10 mins RP-HPLC/UV analysis; how it was run: as §2
[5] = biological target: T2, Arachidonate 5-lipoxygenase-activating protein (Homo sapiens, UniProt P20292); test: as §3; how it was run: as §2
T2 sequence (P20292 whole entry): T1 sequence (whole entry)

[6] = biological target: T1, Arachidonate 5-lipoxygenase-activating protein (Homo sapiens); test: Potency index, ratio of BRP-7 IC50 to compound IC50 for FLAP in human neutrophils
[7] = biological target: T2, Arachidonate 5-lipoxygenase-activating protein; test: Inhibition of FLAP in human monocytes assessed as suppression of A23187-stimulated 5-LO product formation preincubated for 15 mins followed by A23187 after 10 mins RP-HPLC/UV analysis; format: cell-based
[8] = biological target: T2, Arachidonate 5-lipoxygenase-activating protein; test: Inhibition of FLAP in human monocytes assessed as suppression of A23187-stimulated 5-LO product formation using 10 uM arachidonic acid as substrate preincubated for 15 mins followed by A23187/arachidonic acid addition after 10 mins by RP-HPLC/UV analysis; format: cell-based
[9] = biological target: T2, Arachidonate 5-lipoxygenase-activating protein; test: Inhibition of FLAP in human monocytes assessed as suppression of fMLP/LPS-stimulated cys-LT formation preincubated for 15 mins measured after 10 mins by ELISA; format: cell-based
[10] = biological target: T3, Polyunsaturated fatty acid 5-lipoxygenase (Homo sapiens) (UniProt P09917); details: 3 uM
T3 sequence (whole entry): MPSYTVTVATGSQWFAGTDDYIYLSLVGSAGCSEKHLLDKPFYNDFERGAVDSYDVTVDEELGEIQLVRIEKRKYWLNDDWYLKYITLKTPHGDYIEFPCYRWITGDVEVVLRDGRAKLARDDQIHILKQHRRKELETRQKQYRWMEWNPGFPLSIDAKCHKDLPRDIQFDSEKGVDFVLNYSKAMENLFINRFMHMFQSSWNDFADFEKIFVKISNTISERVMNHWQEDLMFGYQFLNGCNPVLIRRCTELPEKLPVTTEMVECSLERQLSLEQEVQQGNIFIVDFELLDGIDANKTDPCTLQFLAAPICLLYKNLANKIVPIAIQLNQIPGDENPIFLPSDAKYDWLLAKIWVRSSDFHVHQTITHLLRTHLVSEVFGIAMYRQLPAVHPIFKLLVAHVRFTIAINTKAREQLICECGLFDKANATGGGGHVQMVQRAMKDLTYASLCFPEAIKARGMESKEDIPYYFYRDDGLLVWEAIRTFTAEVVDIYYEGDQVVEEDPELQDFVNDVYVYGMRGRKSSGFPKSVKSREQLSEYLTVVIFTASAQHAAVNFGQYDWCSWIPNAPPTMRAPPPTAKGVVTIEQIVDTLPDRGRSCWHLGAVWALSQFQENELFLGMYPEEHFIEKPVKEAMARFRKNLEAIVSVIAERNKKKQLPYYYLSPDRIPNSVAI

| Activity [1] [%] | Activity [2] [%] | SMILES | further results |
| --- | --- | --- | --- |
| 92 | 85.9 | CC(C)Cc1ccc(C(C)c2nc3cc(OCc4cccc(F)c4)ccc3n2Cc2ccccc2C(F)(F)F)cc1 (stereo not given) |  |
| 65.2 |  | CC(C)Cc1ccc(C(C)c2nc3cc(OCc4ccccc4C#N)ccc3n2Cc2ccccc2C(F)(F)F)cc1 (stereo not given) |  |
| 90.9 |  | CC(C)Cc1ccc(C(C)c2nc3cc(OCc4ccccc4C(F)(F)F)ccc3n2Cc2ccccc2C(F)(F)F)cc1 (stereo not given) |  |
| 92.6 | 90.5 | Cc1ccc(COc2ccc3c(c2)nc(C(C)c2ccc(CC(C)C)cc2)n3Cc2ccccc2C(F)(F)F)cc1 (stereo not given) |  |
| 94.9 | 94 | CC(C)Cc1ccc(C(C)c2nc3cc(OCc4ccc(C(C)(C)C)cc4)ccc3n2Cc2ccccc2C(F)(F)F)cc1 (stereo not given) |  |
| 97.1 | 89.7 | Cc1ccccc1COc1ccc2c(c1)nc(C(C)c1ccc(CC(C)C)cc1)n2Cc1ccccc1C(F)(F)F (stereo not given) |  |
| 92.2 | 92.2 | CC(C)Cc1ccc(C(C)c2nc3cc(OCc4ccccc4Cl)ccc3n2Cc2ccccc2C(F)(F)F)cc1 (stereo not given) |  |
| 98.2 |  | Cc1cccc(COc2ccc3c(c2)nc(C(C)c2ccc(CC(C)C)cc2)n3Cc2ccccc2C(F)(F)F)c1 (stereo not given) |  |
| 0 |  | CC(C)Cc1ccc(C(C)c2nc3cc(C#N)ccc3n2Cc2ccccc2Cl)cc1 (stereo not given) | inhibition [3]: Active; inhibition [4]: Dose-dependent effect; IC50 [5]: 70 nM; Ratio IC50 [6]: 4.4; IC50 [7]: 26 nM; IC50 [8]: 35 nM; IC50 [9]: 12 nM |
| 58.1 |  | CCCCOc1ccc2c(c1)nc(C(C)c1ccc(CC(C)C)cc1)n2Cc1ccccc1C(F)(F)F (stereo not given) |  |
| 39.9 | 15.6 | CC(C)Cc1ccc(C(C)c2nc3cc(OCc4ccccc4C#N)ccc3n2Cc2ccccc2Cl)cc1 (stereo not given) | IC50 [5]: 120 nM |
| 91.7 | 94.3 | CC(C)Cc1ccc(C(C)c2nc3cc(OCc4ccc(C(F)(F)F)cc4)ccc3n2Cc2ccccc2C(F)(F)F)cc1 (stereo not given) |  |
| 1.9 |  | COC(=O)COc1ccc2c(c1)nc(C(C)c1ccc(CC(C)C)cc1)n2Cc1ccccc1C(F)(F)F (stereo not given) | IC50 [5]: 210 nM |
| 108 | 94.4 | CC(C)Cc1ccc(C(C)c2nc3cc(OCc4ccc(Br)cc4)ccc3n2Cc2ccccc2C(F)(F)F)cc1 (stereo not given) |  |
| 60.2 |  | CC(C)=CCOc1ccc2c(c1)nc(C(C)c1ccc(CC(C)C)cc1)n2Cc1ccccc1C(F)(F)F (stereo not given) |  |
| 71.1 |  | CC(C)Cc1ccc(C(C)c2nc3cc(OCc4ccc(C#N)cc4)ccc3n2Cc2ccccc2C(F)(F)F)cc1 (stereo not given) |  |
| 99.9 |  | CC(C)Cc1ccc(C(C)c2nc3cc(OCc4ccc(OC(F)(F)F)cc4)ccc3n2Cc2ccccc2C(F)(F)F)cc1 (stereo not given) |  |
| 7.5 | 0.6 | C=CCOc1ccc2c(c1)nc(C(C)c1ccc(CC(C)C)cc1)n2Cc1ccccc1C(F)(F)F (stereo not given) | IC50 [5]: 170 nM |
| 0 |  | CC(C)Cc1ccc(C(C)c2nc3cc(OCc4ccccn4)ccc3n2Cc2ccccc2C(F)(F)F)cc1 (stereo not given) | IC50 [5]: 150 nM |
| 55.6 |  | CCC#CCOc1ccc2c(c1)nc(C(C)c1ccc(CC(C)C)cc1)n2Cc1ccccc1C(F)(F)F (stereo not given) |  |
| 81.6 | 80.1 | COc1ccc(COc2ccc3c(c2)nc(C(C)c2ccc(CC(C)C)cc2)n3Cc2ccccc2C(F)(F)F)cc1 (stereo not given) |  |
| 2.7 |  | CC(C)c1ccc2c(c1)c(SC(C)(C)C)c(CC(C)(C)C(=O)O)n2Cc1ccc(Cl)cc1 | inhibition [3]: Active |
|  |  | CC(c1cc2ccccc2s1)N(O)C(N)=O (stereo not given) | inhibition [10]: > 80% |
